We go through 24 compounds from PMC3310921 (Bioorganic & medicinal chemistry, 2010).

Values joined by “and” are separate entries in the source; they are usually repeats but may differ in a detail not shown here. Equal entries are not always repeated. “Also recorded” adds a separate entry of the source. Where two headings read alike, the source gives them in different places.

Data set [1] can be described thus: Cytotoxicity, average of the three normal cells. The class given is cell-based. The conditions noted are these: human, HGF, HPC and HPLF normal cells (average of the three). In outline:
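Human HGF gingival fibroblasts, HPC pulp cells and HPLF periodontal ligament fibroblasts were exposed to graded concentrations for 24 h, up to a maximum of 400 μM. CC50 is the concentration cutting viable cell number by 50%. It was read from dose–response curves from duplicate determinations, then averaged over the three normal cell types.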

The subject of data set [2] is mice. Put plainly: Murine toxicity study. The data set is classed as in vivo. To be noted: for Neurotoxicity in mice (in words): 30, 100 and 300 mg/kg intraperitoneally, examined after 0.5 and 4 h.
Data set [3] concerns HSC-4 squamous cell carcinoma cells. The conditions noted are these: read-out: CC50 HSC-4; human malignant cells; reported previously ref 27; cited from earlier work.
In data set [4] the test system is HSC-2 squamous cell carcinoma cells. To be noted: read-out: CC50 HSC-2, human malignant cells, cited from earlier work.
The subject of data set [5] is mice. To be noted: cited from earlier work.
For data set [6], the system named is HL-60 promyelocytic leukemia cells. To be noted: read-out: CC50 HL-60, human malignant cells, cited from earlier work.
Data set [7] relates to mice. To be noted: recorded previously ref 25, cited from earlier work; for Neurotoxicity in mice (in words): 30, 100 and 300 mg/kg intraperitoneally, 0.5 and 4 h.
A further data set deals with caspase-3 in HL-60 cells. The experiment in a line: Caspase-3 activation in HL-60 cells. The class given is cell-based, human. To be noted: 5 h incubation.
For the next data set, the system named is caspase-3 in HSC-2 cells. Put plainly: Caspase-3 activation in HSC-2 cells. To be noted: 5 h incubation. The class given is cell-based, human. In outline: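 HSC-2 cells, with HL-60 run in parallel, were exposed to the test compound for 5 h, then assayed for caspase-3 activation. The reference was UV irradiation at 6 J/m²/min for 1 min, followed by 3 h incubation. Values are from n = 3.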

The test system of the next data set is HL-60 cells. Put plainly: Internucleosomal DNA fragmentation in HL-60 cells. The class given is cell-based, human. To be noted: 6 h incubation.
Another data set deals with HSC-2 cells. The experiment in a line: Internucleosomal DNA fragmentation in HSC-2 cells. The class given is cell-based, human. To be noted: 6 h incubation. In outline:
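After 6 h exposure of HSC-2 cells (HL-60 in parallel), cellular DNA was examined for internucleosomal laddering against a DNA molecular-weight marker.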

Data set [8] concerns HPLF periodontal ligament fibroblasts. The conditions noted are these: read-out: CC50 HPLF; human normal cells; reported previously ref 26; cited from earlier work.
Another data set deals with HPC pulp cells. To be noted: read-out: CC50 HPC; human normal cells; reported previously ref 26; cited from earlier work.
The test system of the next data set is HGF gingival fibroblasts. To be noted: read-out: CC50 HGF; human normal cells; reported previously ref 26; cited from earlier work.
Setting [9] is: 300 mg/kg intraperitoneally, 0.5 h.
Where [10] appears, read: 100 mg/kg intraperitoneally, 0.5 h.

In data set [1], `Cc1ccc(/C=C2\CCC/C(=C\c3ccc([N+](=O)[O-])cc3)C2=O)cc1` [Compound 3e] came in with a 50% cytotoxic concentration (CC50) at 24 h of more than 280 µM. Further, the “Number of animals demonstrating neurological deficit/number of treated mice” value with mice [2] (setting [9]) was “half or more and 3/4”.
Compound `O=C1CCCC/C1=C\c1cccc([N+](=O)[O-])c1` [Compound 4b] showed a half-maximal cytotoxic concentration (CC50) at 24 h in [1] of 60 µM. Moreover, the “Number of animals demonstrating neurological deficit/number of treated mice” value in the data set on mice [2] (setting [9]) was 1/4.
As to `COc1ccc(/C=C2\CCC/C(=C\c3cccc([N+](=O)[O-])c3)C2=O)cc1` [Compound 2f], the CC50 at 24 h in data set [1] is more than 262 µM. The “Number of animals demonstrating neurological deficit/number of treated mice” value in the data set with mice [2] (30 mg/kg intraperitoneally, 0.5 h) was 1/4. The “Neurotoxicity in mice (in words)” value with mice [2] is recorded as “Marginal neurotoxicity”.
`O=C1CCCC/C1=C\c1ccccc1[N+](=O)[O-]` [Compound 4a] displayed a cytotoxic concentration (CC50) at 24 h in data set [1] of 146 µM. Besides, the “Number of animals demonstrating neurological deficit/number of treated mice” value in the data set with mice [2] (setting [9]) is 1/4. The “Neurotoxicity in mice (in words)” value with mice [2] is listed as “Marginal neurotoxicity”.
For `CN(C)c1ccc(/C=C2\CCC/C(=C\c3cccc([N+](=O)[O-])c3)C2=O)cc1` [Compound 2d], the figures for the “Number of animals demonstrating neurological deficit/number of treated mice” value in the data set with mice [2] (setting [10]) and in the data set with mice [2] (setting [9]) were 1/8 and 1/4, respectively.
`O=C1/C(=C/c2ccccc2)CCC/C1=C\c1cccc([N+](=O)[O-])c1` [Compound 2a]: in data set [1], the midpoint of cytotoxicity, the CC50 at 24 h, lay at 19 µM. For the same compound, the “Number of animals demonstrating neurological deficit/number of treated mice” value is 2/8 in the data set on mice [2] (setting [10]); “half or more and 2/4” in the data set on mice [2] (setting [9]). Besides, the “Neurotoxicity in mice (in words)” value in the data set with mice [2] was “Marginal neurotoxicity”.
Compound `COc1ccc(/C=C2\CCC/C(=C\c3ccccc3[N+](=O)[O-])C2=O)cc1` [Compound 1f] yielded a cytotoxic concentration (CC50) at 24 h in [1] of more than 395 µM.
With `O=C1/C(=C/c2ccc(F)cc2)CCC/C1=C\c1ccc([N+](=O)[O-])cc1` [Compound 3b], the CC50 at 24 h in data set [1] is more than 375 µM. Further, in the data set on mice [2] (setting [10]), the “Number of animals demonstrating neurological deficit/number of treated mice” value was 1/8. For the same compound, the “Neurotoxicity in mice (in words)” value in the data set on mice [2] is listed as “Marginal neurotoxicity”.
On to `O=C1/C(=C/c2ccc(Cl)cc2)CCC/C1=C\c1cccc([N+](=O)[O-])c1` [Compound 2c], for which, in [1], half-maximal cytotoxicity (CC50 at 24 h) was put at 32 µM.
In the case of `N[C@@H](Cc1ccc(N(CCCl)CCCl)cc1)C(=O)O` [Melphalan, reference compound], the CC50 in [3] was 81 µM; in [4] (reported previously ref 27), 35 µM; in [6] (reported previously ref 27), 6 µM. The 50% lethal dose (LD50) in the data set with mice [5] is 4.0 mg/kg.
Consider `O=C1/C(=C/c2ccc(Cl)cc2)CCC/C1=C\c1ccc([N+](=O)[O-])cc1` [Compound 3c], for which, in the data set on mice [7], the “Neurotoxicity in mice (in words)” value was “did not display any neurotoxic symptoms; also recorded: no neurotoxicity”.
In data set [1], `O=C1/C(=C/c2ccc(F)cc2)CCC/C1=C\c1cccc([N+](=O)[O-])c1` [Compound 2b] gave a CC50 at 24 h of 39 µM. In addition, the “Number of animals demonstrating neurological deficit/number of treated mice” value in the data set with mice [2] (setting [10]) is recorded as 1/8.
In the case of `O=C1/C(=C/c2ccc(Cl)cc2)CCC/C1=C\c1ccccc1[N+](=O)[O-]` [Compound 1c], the entries for the “Activation of caspase-3” value in the data set on caspase-3 in HL-60 cells and in the data set on caspase-3 in HSC-2 cells were “concentration-dependent activation of caspase-3” and “no evidence”, respectively. The figures for the “Induction of internucleosomal DNA fragmentation” value in the data set on HL-60 cells and with HSC-2 cells were “induced the internucleosomal DNA fragmentation” and “no evidence”, respectively. Also, the “Number of animals demonstrating neurological deficit/number of treated mice” value in the data set on mice [2] (300 mg/kg intraperitoneally, 4 h) was “half or more”.
For `COc1cc(OC)c(OC)cc1/C=C1\CCC/C(=C\c2ccc([N+](=O)[O-])cc2)C1=O` [Compound 5b, 6-(4-Nitrobenzylidene)-2-(2,4,5-trimethoxybenzylidene) cyclohexanone], the results for the “Number of animals demonstrating neurological deficit/number of treated mice” value in the data set with mice [2] (setting [10]) and in the data set on mice [2] (setting [9]) were 1/8 and 1/4, respectively. In addition, the “Neurotoxicity in mice (in words)” value in the data set with mice [2] is “Marginal neurotoxicity”.
As to `COc1cc(/C=C2\CCC/C(=C\c3cccc([N+](=O)[O-])c3)C2=O)cc(OC)c1OC` [Compound 2g], in data set [1], the CC50 at 24 h was more than 379 µM.
For `CN(C)c1ccc(/C=C2\CCC/C(=C\c3ccc([N+](=O)[O-])cc3)C2=O)cc1` [Compound 3d], the “Number of animals demonstrating neurological deficit/number of treated mice” value in the data set on mice [2] (setting [10]) is 2/8.
As for `COc1cc(/C=C2\CCC/C(=C\c3ccc([N+](=O)[O-])cc3)C2=O)cc(OC)c1OC` [Compound 3g], the “Number of animals demonstrating neurological deficit/number of treated mice” value with mice [7] (setting [10]) is 2/8. The “Neurotoxicity in mice (in words)” value in the data set on mice [7] is “Marginal neurotoxicity”.
`Cc1ccc(/C=C2\CCC/C(=C\c3cccc([N+](=O)[O-])c3)C2=O)cc1` [Compound 2e] yielded a half-maximal cytotoxic concentration (CC50) at 24 h in data set [1] of more than 331 µM. Further, the “Neurotoxicity in mice (in words)” value in the data set on mice [2] is given as “did not display any neurotoxic symptoms”.
`O=C1/C(=C/c2ccc(F)cc2)CCC/C1=C\c1ccccc1[N+](=O)[O-]` [Compound 1b] came in with a CC50 at 24 h in data set [1] of 53 µM.
Turning to `O=C1/C(=C/c2ccccc2)CCC/C1=C\c1ccccc1[N+](=O)[O-]` [Compound 1a], the CC50 at 24 h in data set [1] came out at 45 µM. Besides, in the data set on mice [2], the “Neurotoxicity in mice (in words)” value is “did not display any neurotoxic symptoms”.
On to `COc1ccc(/C=C2\CCC/C(=C\c3ccc([N+](=O)[O-])cc3)C2=O)c(OC)c1OC` [Compound 5a, 6-(4-Nitrobenzylidene)-2-(2,3,4-trimethoxybenzylidene) cyclohexanone], for which the “Neurotoxicity in mice (in words)” value in the data set on mice [2] is reported as “did not display any neurotoxic symptoms”.
`COc1cc(/C=C2\CCC/C(=C\c3ccccc3[N+](=O)[O-])C2=O)cc(OC)c1OC` [Compound 1g] showed a cytotoxic concentration (CC50) at 24 h in data set [1] of 53 µM.
On to `O=C1/C(=C/c2ccccc2)CCC/C1=C\c1ccc([N+](=O)[O-])cc1` [Compound 3a], for which the 50% cytotoxic concentration (CC50) at 24 h in data set [1] was found to be 259 µM. In addition, the “Neurotoxicity in mice (in words)” value with mice [2] is recorded as “did not display any neurotoxic symptoms”.
Consider `COc1ccc(/C=C2\CCC/C(=C\c3ccc([N+](=O)[O-])cc3)C2=O)cc1` [Compound 3f], for which the CC50 (in [8]; with HPC pulp cells; with HGF gingival fibroblasts; in data set [4] (reported previously ref 26); in data set [6] (reported previously ref 26)) was more than 400 µM throughout.

By CC50 is commonly meant the concentration at which the toxic effect on the cells reaches its halfway point. As usually defined, the LD50 is the dose at which mortality reaches 50%.
